Laboratory results taken from ChEMBL document CHEMBL1143823, “Addition of a C-terminal cysteine improves the anti-herpes simplex virus activity of a peptide containing the human immunodeficiency virus type 1 TAT protein transduction domain” (Antimicrob Agents Chemother, 2007).
Active and inactive are the calls of the source. The calls are words filed in the database; no cut-off is given here.

Key:
Human alphaherpesvirus 1 [1] = assay: Inhibition of HSV1 entry in african green monkey Vero cells assessed as beta-galactosidase activity for 1 hr at 37 degC; type: functional, organism-based; conditions: Human alphaherpesvirus 1, Vero
Method in brief: (§1)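 HSV-1 hrR3 (MOI 0.02–0.03) adsorbed to precooled Vero cells 1 h at 4°C and rinsed. Peptide added at 4°C, shifted to 37°C for 1 h of entry. Peptide rinsed off; pH 3 citrate 60 s. Lysis at 6 h, initial β-galactosidase rate (CPR-Gal, 570 nm) relative to mock, minus cycloheximide background; triplicates.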

Vero = assay: Cytotoxicity against african green monkey Vero cells by trypan blue exclusion assay; type: cell-based; conditions: chlorocebus sabaeus
Method in brief: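 Viability by trypan blue exclusion in Vero cells after peptide exposure.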

Human alphaherpesvirus 1 [2] = assay: Antiviral activity against HSV1 in african green monkey Vero cells assessed as resistance to viral infection after 1 hr at 37 degC; type: functional, organism-based; conditions: Human alphaherpesvirus 1, Vero
Method in brief: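 Vero monolayers exposed to peptide 1 h at 37°C, rinsed three times, infected with hrR3 (MOI 0.01) 1 h at 37°C without peptide. pH 3 citrate inactivates extracellular virus; lysate β-galactosidase (CPR-Gal, 570 nm) read 6 h later. EC50 from dose-response, triplicates per concentration.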

Human alphaherpesvirus 1 [3] = assay: Antiviral activity against HSV1 in african green monkey Vero cells assessed as viral inactivation after 1 hr at 37 degC; type: functional, organism-based; conditions: Human alphaherpesvirus 1, Vero
Method in brief: (§2)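 hrR3 virions (1×10^6–6×10^6 PFU/ml) in serum-free DMEM incubated with peptide 1 h at 37°C. Free peptide removed by 1,000-fold dilution or by pelleting at 14,000 × g. Infectivity then titrated on Vero cells in triplicate by lysate β-galactosidase or X-Gal staining. EC50 from dose-response curves.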

Human alphaherpesvirus 1 [4] = assay: Inhibition of HSV1 entry in african green monkey Vero cells assessed as beta-galactosidase activity relative to control […]; type: functional, organism-based; conditions: Human alphaherpesvirus 1, Vero; method in brief: as §1
Human alphaherpesvirus 2 [5] = assay: Antiviral activity against HSV2 333 assessed by plaque reduction assay; type: functional, organism-based
Method in brief: (§3)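 Plaque reduction on Vero monolayers with HSV-2 strain 333, 150 PFU/well adsorbed 1 h at 4°C. Peptide added at 4°C, shift to 37°C 10 min later; alternatively cells pretreated 1 h at 4°C with peptide and rinsed before virus. Extracellular virus inactivated; 2% methylcellulose overlay for 2.5 days; crystal violet plaque counts.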

Human alphaherpesvirus 2 [6] = assay: Antiviral activity against HSV2 333 assessed as resistance against viral infection; type: functional, organism-based
Human alphaherpesvirus 1 [7] = assay: Inhibition of HSV1 entry in african green monkey Vero cells assessed as beta-galactosidase activity at 30 uM at 33 degC after 40 mins; type: functional, organism-based
Method in brief: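 Vero cells on strip-well plates with hrR3 adsorbed 1 h at 4°C; entry started by floating the plate at 33°C. Peptide added just before the shift or 35 min after, returning to 33°C at 40 min. At set times, external virus inactivated with pH 3 citrate. Lysed 6 h later; β-galactosidase initial rate read against mock-treated controls, triplicate.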

Human alphaherpesvirus 1 [8] = assay: Inhibition of HSV1 hrR3S syncytium formation in african green monkey Vero cells assessed as reduction of beta-galactosidase activity at 100 uM; type: functional; design: scale not given: the % may be the effect or the level left
Method in brief: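 Confluent Vero (2.0 × 10^5 cells/well) infected with syncytial hrR3S (MOI 0.02 to 0.05) 1 to 2 h at 37°C, rinsed, then held up to 24 h at 37°C in carbonate-buffered serum DMEM with neutralizing anti-HSV-1 antibody (50-fold dilution) ± peptide. Fusion read as initial β-galactosidase rate in NP-40 lysates with CPR-Gal at 570 nm.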

Human alphaherpesvirus 1 [9] = assay: Inhibition of HSV1 attachment in african green monkey Vero cells at 100 uM at 37 degC; type: functional; conditions: Human alphaherpesvirus 1, Vero
Human alphaherpesvirus 1 [10] = assay: Antiviral activity against HSV1 assessed as Inhibition of VP16 nuclear translocation in african green monkey Vero cells at 300 uM after 1 hr at 37 degC; type: functional; design: scale not given: the % may be the effect or the level left
Method in brief: (§4)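 Vero cells on poly-L-lysine coverslips; HSV-1 adsorbed 80 min at 4°C (MOI 10). Peptide at 50 μM present for the last 20 min of adsorption and through the 1 h 37°C entry period, or virus pretreated with 300 μM for 1 h at 37°C and then diluted. Cells fixed, anti-VP16 immunofluorescence, 50 cells per group scored for nuclear VP16.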

Human alphaherpesvirus 1 [11] = assay: Inactivation of HSV1 in african green monkey Vero cells assessed as beta-galactosidase activity upto 200 uM at 37 degC; type: functional, organism-based; method in brief: as §2
Human alphaherpesvirus 1 [12] = assay: Antiviral activity against HSV1 assessed as Inhibition of VP16 nuclear translocation in african green monkey Vero cells at 50 uM after 1 hr at 4 degC; type: functional; design: scale not given: the % may be the effect or the level left; method in brief: as §4
Human alphaherpesvirus 1 [13] = assay: Antiviral activity against HSV1 hrR3S infected african green monkey Vero cells assessed as inhibition of viral cell-cell spread at 100 uM; type: functional, organism-based
Method in brief: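 Vero cells infected with syncytial hrR3S (MOI 0.02–0.05) for 1–2 h at 37°C, then held up to 24 h at 37°C with 50-fold diluted neutralizing anti-HSV-1 antibody ± peptide. Syncytia viewed by X-Gal staining; fusion quantified as initial rate of lysate β-galactosidase.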

Human alphaherpesvirus 2 [14] = assay: Antiviral activity against HSV2 333 pretreated for 1 hr before viral infection at 4 degC by plaque reduction assay; type: functional, organism-based; method in brief: as §3

SMILES	EC50 (Human alphaherpesvirus 1 [1])	Activity (Vero)	EC50 (Human alphaherpesvirus 1 [2])	EC50 (Human alphaherpesvirus 1 [3])	further results
N=C(N)NCCC[C@@H](NC(=O)CN)C(=O)N[C@H](CCCCN)C(=O)N[C@H](CCCCN)C(=O)N[C@H](CCCNC(=N)N)C(=O)N[C@H](CCCNC(=N)N)C(=O)N[C@H](CCC(N)=O)C(=O)N[C@H](CCCNC(=N)N)C(=O)N[C@H](CCCNC(=N)N)C(=O)N[C@H](CCCNC(=N)N)C(=O)N1CCC[C@@H]1C(N)=O	0.7 µM	Non-toxic	> 1200 µM	1050 µM	EC50 (Human alphaherpesvirus 1 [4]): 0.3 µM
N=C(N)NCCC[C@@H](NC(=O)CN)C(=O)N[C@H](CCCCN)C(=O)N[C@H](CCCCN)C(=O)N[C@H](CCCNC(=N)N)C(=O)N[C@H](CCCNC(=N)N)C(=O)N[C@H](CCC(N)=O)C(=O)N[C@H](CCCNC(=N)N)C(=O)N[C@H](CCCNC(=N)N)C(=O)N[C@H](CCCNC(=N)N)C(=O)N[C@H](CS)C(N)=O	0.9 µM	Non-toxic	1.1 µM	200 µM	EC50 (Human alphaherpesvirus 2 [5]): 2.5 µM; EC50 (Human alphaherpesvirus 1 [4]): 0.3 µM; EC50 (Human alphaherpesvirus 2 [6]): 81 µM
CCCC[C@H](NC(=O)[C@H](CCCC)NC(=O)[C@H](CCC(N)=O)NC(=O)[C@H](CCCNC(=N)N)NC(=O)[C@H](CCCNC(=N)N)NC(=O)[C@H](CCCCN)NC(=O)[C@H](CCCCN)NC(=O)[C@H](CCCNC(=N)N)NC(=O)CNC(=O)CCCCCNC(=O)CCCC[C@@H]1SC[C@@H]2NC(=O)N[C@@H]21)C(=O)N[C@@H](CCCNC(=N)N)C(=O)N[C@@H](CS)C(=O)O	37 µM	Non-toxic			
CCCC[C@H](NC(=O)[C@H](CCCC)NC(=O)[C@H](CCC(N)=O)NC(=O)[C@H](CCCNC(=N)N)NC(=O)[C@H](CCCNC(=N)N)NC(=O)[C@H](CCCCN)NC(=O)[C@H](CCCCN)NC(=O)[C@H](CCCNC(=N)N)NC(=O)CN)C(=O)N[C@@H](CCCNC(=N)N)C(=O)N[C@@H](CS)C(=O)O	48 µM	Non-toxic	230 µM	900 µM	
CCCC[C@H](NC(=O)[C@H](CCCNC(=N)N)NC(=O)CN)C(=O)N[C@@H](CCCC)C(=O)N[C@@H](CCCNC(=N)N)C(=O)N[C@@H](CCCNC(=N)N)C(=O)N[C@@H](CCC(N)=O)C(=O)N[C@@H](CCCNC(=N)N)C(=O)N[C@@H](CCCNC(=N)N)C(=O)N[C@@H](CCCNC(=N)N)C(=O)N[C@@H](CS)C(N)=O	9.6 µM	Non-toxic	92 µM	115 µM	Activity (Human alphaherpesvirus 1 [7]): Active
N=C(N)NCCC[C@@H](NC(=O)CN)C(=O)N[C@H](CCCCN)C(=O)N[C@H](CCCCN)C(=O)N[C@H](CCCNC(=N)N)C(=O)N[C@H](CCCNC(=N)N)C(=O)N[C@H](CCC(N)=O)C(=O)N[C@H](CCCNC(=N)N)C(=O)N[C@H](CCCNC(=N)N)C(=O)N[C@H](CCCNC(=N)N)C(=O)N[C@H](CSSC[C@@H](NC(=O)[C@@H](CCCNC(=N)N)NC(=O)[C@@H](CCCNC(=N)N)NC(=O)[C@@H](CCCNC(=N)N)NC(=O)[C@@H](CCC(N)=O)NC(=O)[C@@H](CCCNC(=N)N)NC(=O)[C@@H](CCCNC(=N)N)NC(=O)[C@@H](CCCCN)NC(=O)[C@@H](CCCCN)NC(=O)[C@@H](CCCNC(=N)N)NC(=O)CN)C(N)=O)C(N)=O	0.6 µM	Non-toxic	0.4 µM	34 µM	
N=C(N)NCCC[C@H](NC(=O)CN)C(=O)N[C@@H](CCCCN)C(=O)N[C@@H](CCCCN)C(=O)N[C@@H](CCCNC(=N)N)C(=O)N[C@@H](CCCNC(=N)N)C(=O)N[C@@H](CCC(N)=O)C(=O)N[C@@H](CCCNC(=N)N)C(=O)N[C@@H](CCCNC(=N)N)C(=O)N[C@@H](CCCNC(=N)N)C(=O)N[C@@H](CS)C(N)=O	0.9 µM	Non-toxic	3.9 µM	390 µM	
N=C(N)NCCC[C@@H](NC(=O)CNC(=O)CCCCCNC(=O)CCCC[C@@H]1SC[C@@H]2NC(=O)N[C@@H]21)C(=O)N[C@H](CCCCN)C(=O)N[C@H](CCCCN)C(=O)N[C@H](CCCNC(=N)N)C(=O)N[C@H](CCCNC(=N)N)C(=O)N[C@H](CCC(N)=O)C(=O)N[C@H](CCCNC(=N)N)C(=O)N[C@H](CCCNC(=N)N)C(=O)N[C@H](CCCNC(=N)N)C(=O)N[C@H](CS)C(=O)O	2.1 µM	Non-toxic			Activity (Human alphaherpesvirus 1 [8]): 93%; inhibition at 100 µM (Human alphaherpesvirus 1 [9]): 25%
N=C(N)NCCC[C@H](NC(=O)CN)C(=O)N[C@@H](CCCCN)C(=O)N[C@@H](CCCCN)C(=O)N[C@@H](CCCNC(=N)N)C(=O)N[C@@H](CCCNC(=N)N)C(=O)N[C@@H](CCC(N)=O)C(=O)N[C@@H](CCCNC(=N)N)C(=O)N[C@@H](CCCNC(=N)N)C(=O)N[C@@H](CCCNC(=N)N)C(=O)N[C@@H](CS)C(=O)O	3.1 µM	Non-toxic	3.3 µM	96 µM	Activity (Human alphaherpesvirus 1 [10]): 2.5%; Activity (Human alphaherpesvirus 1 [11]): Active; Activity (Human alphaherpesvirus 1 [12]): 6%
N=C(N)NCCC[C@H](NC(=O)[C@H](CCCNC(=N)N)NC(=O)[C@H](CCCNC(=N)N)NC(=O)[C@H](CCC(N)=O)NC(=O)[C@H](CCCNC(=N)N)NC(=O)[C@H](CCCNC(=N)N)NC(=O)[C@H](CCCCN)NC(=O)[C@H](CCCCN)NC(=O)[C@H](CCCNC(=N)N)NC(=O)CN)C(N)=O	1 µM	Non-toxic	> 1200 µM	> 1200 µM	EC50 (Human alphaherpesvirus 1 [4]): 0.3 µM
N=C(N)NCCC[C@@H](NC(=O)CN)C(=O)N[C@H](CCCCN)C(=O)N[C@H](CCCCN)C(=O)N[C@H](CCCNC(=N)N)C(=O)N[C@H](CCCNC(=N)N)C(=O)N[C@H](CCC(N)=O)C(=O)N[C@H](CCCNC(=N)N)C(=O)N[C@H](CCCNC(=N)N)C(=O)N[C@H](CCCNC(=N)N)C(=O)N[C@H](CS)C(=O)O	2.5 µM	Non-toxic	5.4 µM	150 µM	Activity (Human alphaherpesvirus 1 [13]): Active; EC50 (Human alphaherpesvirus 2 [14]): 7.7 µM; EC50 (Human alphaherpesvirus 2 [5]): 1.3 µM
N=C(N)NCCC[C@H](NC(=O)CNC(=O)CCCCCNC(=O)CCCC[C@@H]1SC[C@@H]2NC(=O)N[C@@H]21)C(=O)N[C@@H](CCCCN)C(=O)N[C@@H](CCCCN)C(=O)N[C@@H](CCCNC(=N)N)C(=O)N[C@@H](CCCNC(=N)N)C(=O)N[C@@H](CCC(N)=O)C(=O)N[C@@H](CCCNC(=N)N)C(=O)N[C@@H](CCCNC(=N)N)C(=O)N[C@@H](CCCNC(=N)N)C(=O)N[C@@H](CS)C(N)=O	5.7 µM	Non-toxic			
